# Screens from PubChem.
# PostGolgi yeast: growth inhibition of a yeast mutant, post-Golgi transport screen. post-Golgi transport phenotypic cell assay. inhibition, % at 10 µM. 0.9% of 98,000 active;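 note: yeast cells grown in 1536-well plates; yeast grown about 18 h at 30C before absorbance read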
# E coli WT exp: blocks growth of wild type E. coli BW25113 | growth inhibition, % at 100 µM | AID 710 | OD600 absorbance | 0.15% of 98,000 active;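 active = growth inhibition above about 50% at one test dose, limit read from the data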;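 note: growth measured after 20 h incubation at 37 °C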
# PLAP activator: activators of human placental alkaline phosphatase; P05187; purified PLAP enzyme, luminescent substrate read-out; stronger effect = higher value; activation fold at 20 µM; 1.2% of 96,000 active; AID 696; in the data active = activation fold above about 2
# Target sequence (P05187 whole entry, looked up): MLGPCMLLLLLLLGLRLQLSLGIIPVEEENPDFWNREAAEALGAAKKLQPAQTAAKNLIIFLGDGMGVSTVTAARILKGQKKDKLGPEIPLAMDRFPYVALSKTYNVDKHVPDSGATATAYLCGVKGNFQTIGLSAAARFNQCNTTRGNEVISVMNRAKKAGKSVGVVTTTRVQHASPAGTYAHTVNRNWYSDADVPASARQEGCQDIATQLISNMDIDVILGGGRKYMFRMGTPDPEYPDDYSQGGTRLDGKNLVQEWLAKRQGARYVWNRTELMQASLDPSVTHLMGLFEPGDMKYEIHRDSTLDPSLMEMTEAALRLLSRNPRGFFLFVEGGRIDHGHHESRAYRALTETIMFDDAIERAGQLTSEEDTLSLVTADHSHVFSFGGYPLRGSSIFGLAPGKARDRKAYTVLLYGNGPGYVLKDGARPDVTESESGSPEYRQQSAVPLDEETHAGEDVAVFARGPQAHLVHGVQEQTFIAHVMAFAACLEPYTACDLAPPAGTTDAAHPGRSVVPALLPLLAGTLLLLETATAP
# tolC growth inh: E. coli tolC mutant growth inhibition | E. coli BW25113 tolC mutant growth, OD615 | 2.2% of 65,000 active | growth inhibition, % at 10 µM (by protocol) | AID 573;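 active = growth inhibition at or above a cutoff equal to the mean over every tested compound plus 3 SD, cut at about 60% in these data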;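 note: growth measured after 20 h incubation at 37 °C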
#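 Assay system: tolC-deleted E. coli BW25113. Medium: kanamycin-containing LB broth (50 µg/mL). Dosing: 10 µM final, single dose. Timing: bacterial growth with compound for 20 h at 37 °C. Detection: A615 absorbance measurement. Read-out basis: growth inhibition in percent.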
# HePTP inh: inhibitors of human HePTP phosphatase; P35236; recombinant HePTP phosphatase activity, OD absorbance; inhibition, % at 20 µM; 0.64% of 110,000 active; AID 521; in the data active = inhibition above about 50%;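 note: plate controls were vehicle for no effect and reference inhibitor for full effect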
# PostGolgi ctrl: yeast control strain growth, post-Golgi counter-screen; efflux-deficient yeast background strain, growth absorbance A615, 16 h; inhibition, % at 10 µM; 5% of 98,000 active
# Active calls of the source: *; . = not tested or not shown. The list is not random: actives were taken first. Their share in the collection is about 5.4%. Cut-off read from the data, not from the text of the source, unless noted: active = inhibition above about 30%; inactive = the rest.
SMILES,PostGolgi yeast,E coli WT exp,PLAP activator,tolC growth inh,HePTP inh,PostGolgi ctrl
Cc1ccc(S(=O)(=O)NC(CC(C)C)C(=O)Oc2ccc3c4c(c(=O)oc3c2)CCC4)cc1 (stereo unspecified),60.2*,-4.0,1.2,.,.,16.3
COC(=O)c1sc2cc(C(F)(F)F)cnc2c1-c1cccnc1,4.6,0.0,1.2,.,.,-3.0
CCCCc1[nH]nc2c1C1(C(=O)N(CC)c3ccccc31)C(C#N)=C(N)O2 (stereo unspecified),6.1,0.0,1.4,9.8,6.0,14.5
CCOc1cc(OCC)cc(C(=O)Nc2ccc(N(CC)CC)cc2)c1,.,.,.,.,3.5,.
O=c1c2cccnc2[nH]c(=S)n1CCCN1CCN(c2ccc(F)cc2)CC1,13.6,-13.0,1.2,2.3,0.7,41.7*
O=C(O)CNC(=O)/C(=C\c1cccs1)NC(=O)c1ccccc1,.,.,.,.,-7.3,.
Fc1cccc(-c2cc3nc4c(c(N5CCOCC5)n3n2)CCCC4)c1,15.5,-7.0,1.7,100.0*,8.9,70.3*
CCSc1nnc(NC(=O)c2ccc3ccccc3n2)s1,13.2,-4.0,1.1,.,.,32.7*
Nc1ccc(Cl)c(-c2nc3ccccc3s2)c1,.,.,.,.,6.5,.
Cc1ccc2c(c1)c1c(n2CC(O)Cn2nc(C)c(Br)c2C)CCCC1 (stereo unspecified),0.3,-10.0,1.7,.,.,19.8
C=C(C)C1CC=C(CN2CC(C)OC(C)C2)CC1 (stereo unspecified),94.8*,1.0,1.8,.,.,17.4
CCN(CCNC(=O)C1CCN(Cc2nc(-c3cccc(Cl)c3)oc2C)CC1)c1ccccc1,-0.6,9.0,2*,65.0*,7.6,25.0
Cc1ccccc1-c1nc(CN2CCC(C(=O)NCCC3=CCCCC3)CC2)c(C)o1,1.9,16.0,2.3*,65.1*,-1.2,8.9
O=C(Cn1ccc2ccccc2c1=O)NCCC(=O)NC1CCN(Cc2ccccc2)CC1,-3.5,8.0,1.5,-12.7,-6.8,49.3*
Cc1cc(C)c(NC(=O)CN(C2CCCCC2)C2CCCCC2)c(C)c1,31.8*,0.0,1.3,.,.,52.8*
O=[N+]([O-])c1ccc(N2CCN(S(=O)(=O)c3ccccc3)CC2)cc1NCc1cccnc1,-6.8,-14.0,0.8,.,.,17.6
CCOC(=O)c1cc(C#N)c(NCc2ccccc2)nc1C,14.7,-11.0,1.1,0.0,11.2,10.5
COc1ccccc1N1CCN(C2CCN(C(=O)c3cc(OC)c(OC)c(OC)c3)CC2)CC1,35.9*,9.0,1.6,2.7,-5.9,-4.6
CC(Sc1ccc(Cl)cc1)C(=O)NCc1ccc2c(c1)OCO2 (stereo unspecified),-1.1,9.0,1,.,.,19.6
CCOCCCNC(=O)C1CCN(S(=O)(=O)N2CCCCC2)CC1,-10.1,-12.0,1.1,-4.0,7.8,12.5
CCc1ccc(C(=O)Cn2ncc(Cl)c(Cl)c2=O)cc1,-2.6,-1.0,1,.,.,6.8
O=C(NCc1ccc(N2CCCC2=O)cc1)Nc1cccc2ccccc12,6.6,-2.0,1,.,.,7.9
CCOc1ccc(-c2cc(N)n(S(=O)(=O)c3ccc(OC)c(OC)c3)n2)cc1,-3.5,6.0,1,.,.,5.4
O=[N+]([O-])c1cc(-n2cnnn2)ccc1N1CCC(Cc2ccccc2)CC1,0.7,-18.0,1,.,.,73.6*
COc1ccc(S(=O)(=O)Nc2ccc(S(=O)(=O)N3CCCCC3)cc2)cc1,-0.5,1.0,1.2,73.5*,-5.9,8.2
SMILES,PostGolgi yeast,E coli WT exp,PLAP activator,tolC growth inh,HePTP inh,PostGolgi ctrl
CC(C)(C)n1nnnc1C(c1cccc(C#N)c1)N1CCC(Cc2ccccc2)CC1 (stereo unspecified),-4.3,-13.0,1.4,26.2,10.2,43.2*
O=c1c2ccccc2nnn1CSc1nnc(COc2ccc(Cl)cc2)n1Cc1ccco1,102.7*,-2.0,1.1,7.6,2.9,82.3*
COc1cc(CNn2c(C)n[nH]c2=S)cc(Cl)c1OCc1ccccc1,-0.8,4.0,1.1,.,.,20.1
COc1cccc(C(=O)c2c[nH]c(C(=O)NCc3cccs3)c2)c1,1.1,-4.0,0.9,.,.,0.0
CSc1nc2c(c(=O)[nH]c(=O)n2C)n1C/C=C(\C)Cl,-2.4,1.0,1.7,-0.7,5.1,6.7
Clc1ccc(-c2nnc(NC3=NCCCCC3)o2)cc1,-8.9,1.0,1,-6.7,-0.1,30.5*
Cc1ccc2c(CC(=O)OCc3nc(N)nc(Nc4ccccc4C)n3)coc2c1,5.8,3.0,0.9,72.1*,1.7,36.3*
CSc1nccn1CC(=O)Nc1ccccc1,.,.,.,.,-3.9,.
O=C(c1ccc(Cl)cc1)c1oc2ccccc2c1CS(=O)(=O)c1ccccc1,2.3,-19.0,0.9,.,.,31.4*
